Measurements pooled from the literature.
Lines come from different studies, so protocols differ.
Target: RAC-gamma serine/threonine-protein kinase (AKT3, Homo sapiens, UniProt Q9Y243)

COc1ccc2c(c1)O[C@H](c1ccc(OC)c(OC)c1)C[C@@H]2NC(=O)C1(c2ccc3c(c2)OC(F)(F)O3)CC1 — remaining binding (cell-free assay, competition with immobilised ligand; 1 µM): 100%
COc1ncc2cc3ccccc3nc2c1C#N — remaining binding (cell-free assay, competition with immobilised ligand; 5 µM): 100%
COc1cnc(Nc2cccc(S(N)(=O)=O)c2)nc1N1CCN(c2ccccc2)CC1 — remaining binding (binding, competition with immobilised ligand; 1 µM): 100%
CN(C)c1nccc(-c2cnc3ncccn23)n1 — remaining binding (binding; 1 µM): 91%
CCC(=O)N[C@H]1CC[C@@H](C(=O)N(C)c2ccc(-c3nc4ccccc4o3)cc2)C1 — remaining binding (cell-free assay, competition with immobilised ligand; 1 µM): 100%
N[C@@H]1CCN(c2nccc(-c3cnn4ncccc34)n2)C1 — remaining binding (binding; 1 µM): 95%
Cc1cnc(Nc2ccc(C(=O)N3CCC(N4CCCC4)CC3)cc2)nc1-c1cc2ccccc2s1 — remaining binding (binding, competition with immobilised ligand; 1 µM): 100%
Cc1nc(C2CCN(C(=O)c3ccc(OC(F)(F)F)cc3N)CC2)c2ncc(N3CCN(C)CC3)cc2n1 — remaining binding (cell-free assay, competition with immobilised ligand; 1 µM): 95%
O=C(Nc1c[nH]nc1C(=O)NC1CCNCC1)c1cc(F)cc(F)c1 — remaining binding (binding, competition with immobilised ligand; 1 µM): 100%
C[C@@H](c1ccc(-n2cnc3c(N)ncnc32)cc1)N1CCc2nn(C)c(Cc3ccccc3)c2C1=O — remaining binding (binding, competition with immobilised ligand; 0.1 µM): 62%
CCc1ccccc1C(=O)Nc1n[nH]c2c(C)c(F)c(C3C(C#N)=C(C)N(C)C(C)=C3C#N)cc12 — remaining binding (cell-free assay, competition with immobilised ligand; 1 µM): 100%
Cc1cnn2ncc(-c3ccnc(N(C)C)n3)c2c1 — remaining binding (binding; 1 µM): 98%
COc1cnc(Nc2cccc(S(N)(=O)=O)c2)nc1N1CCN(c2ccccc2)C(=O)C1 — remaining binding (binding, competition with immobilised ligand; 1 µM): 100%
O=C(c1ccc(Nc2ncc(Cl)c(-c3ccc(Cl)s3)n2)cc1)N1CCC(N2CCCC2)CC1 — remaining binding (binding, competition with immobilised ligand; 1 µM): 100%
C=CC(=O)N1CCC(C(=O)NCC(=O)N2CCN(c3nc(-c4cnc(N)nc4C(F)F)nc(N4CCOCC4)n3)CC2)CC1 — remaining binding (binding, competition with immobilised ligand; 1 µM): 100%
COc1ccnn2ncc(-c3ccnc(N(C)C)n3)c12 — remaining binding (binding; 1 µM): 98%
NS(=O)(=O)c1cc(NC(=O)C2(c3ccccc3Cl)CC2)ccc1Oc1cccc(Cl)c1 — remaining binding (cell-free assay, competition with immobilised ligand; 1 µM): 79%
C[C@@H]1CCN(c2nccc(-c3cnn4ncccc34)n2)C1 — remaining binding (binding; 1 µM): 78%
Cc1noc([C@H]2C[C@@H](c3ccc(C(F)(F)F)cc3)CN(C(=O)N3CCS(=O)(=O)C3)C2)n1 — remaining binding (cell-free assay, competition with immobilised ligand; 1 µM): 100%
CN(C)c1ncc(F)c(-c2cnn3ncccc23)n1 — remaining binding (binding; 1 µM): 100%
O=C(c1ccc(Nc2nccc(-c3cc4ccccc4s3)n2)cc1)N1CCC(N2CCCC2)CC1 — remaining binding (binding, competition with immobilised ligand; 1 µM): 100%
